A selection: hits, their analogues and other compounds. The true share with any hit is near 3.5%.
RGS4 pot: RGS4 potentiation or activation. HEK293 M3R/inducible RGS4, carbachol calcium flux Fluo4; stronger effect = lower value. B-score at 10 µM. hit rate 0.92% among 310,000. AID 463111;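 active means B-score of the integrated calcium signal more than 4 SD below the library mean, with starting fluorescence not abnormally high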;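 further: negative B-score means reduced calcium response which marks RGS4 activation or potentiation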
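test system = M3R-expressing HEK293 line, RGS4 induced by doxycycline | probe or stimulus = carbachol at ECmax as muscarinic agonist stimulus | timing = dye loading 30 min 37 °C, buffer rest 30 min RT | signal = calcium dye Fluo4 fluorescence | evaluation = B score from integrated fluorescence ratio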
MrgX1 ag: human MrgX1 receptor agonism, primary screen; Q96LB2; MrgX1-HEK293 cells, Fluo-4 calcium fluorescence, agonist mode; stronger effect = higher value; B-score at 10 µM; hit rate 0.44% among 310,000; AID 588627;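 active means calcium response B-score plate-corrected fluorescence ratio at least 3 library SD, with starting fluorescence B-score inside 5 SD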
Target sequence (Q96LB2 whole entry, looked up): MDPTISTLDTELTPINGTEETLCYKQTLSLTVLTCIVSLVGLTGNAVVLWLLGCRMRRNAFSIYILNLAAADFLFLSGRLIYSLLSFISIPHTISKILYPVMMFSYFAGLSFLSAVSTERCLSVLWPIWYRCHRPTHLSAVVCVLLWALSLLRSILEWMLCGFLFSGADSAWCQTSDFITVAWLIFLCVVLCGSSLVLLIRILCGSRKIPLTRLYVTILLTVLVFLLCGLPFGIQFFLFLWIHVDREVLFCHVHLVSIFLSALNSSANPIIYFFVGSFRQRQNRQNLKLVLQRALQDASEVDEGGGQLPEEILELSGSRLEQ
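Material: HEK293 cells stably expressing human MrgX1 receptor | Quantity: 15,000 cells per well | Times: Cells plated overnight, dye loaded 0.5 h 37 °C, 0.5 h room temperature | Measured by: Kinetic Fluo-4 NW fluorescence of intracellular calcium | Control set: Positive and negative controls per plate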
RGS4 block: inhibitors of human RGS4 | P49798 | HEK293 M3R/RGS4 inducible, Fluo-4 calcium flux; stronger effect = higher value; triggered by carbachol at its EC20 | B-score at 10 µM | hit rate 0.45% among 310,000;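 active means B-score, a plate-corrected calcium signal, over three deviations above library mean, with baseline fluorescence within five deviations of library mean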;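 further: RGS4 expression induced by doxycycline in cells with stable M3 receptor; B-score is computed from the integrated fluorescence ratio over baseline after carbachol; higher B-score means a larger calcium signal and so more RGS4 inhibition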
MrgX1 allo act: human MrgX1 positive allosteric modulation, primary screen. Q96LB2. MrgX1-HEK293, Fluo-4 calcium flux, FDSS; stronger effect = higher value. B-score at 10 µM. hit rate 0.63% among 310,000. AID 588675;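 active means plate-corrected calcium response at least 3 library SD above typical, normal starting fluorescence, not activating the receptor alone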;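 further: compound read alongside a low EC10 to EC30 dose of BAM8-22 agonist; peak minus trough fluorescence over baseline measured at the second addition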
MrgX1 antag: antagonists of human MrgX1 receptor | hit rate 1.3% among 310,000 | MRGX1-HEK293 calcium flux, Fluo-4, BAM8-22 antagonism; stronger effect = lower value | AID 588676 | B-score at 10 µM;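 active means calcium-response B-score plate-corrected more than 3 library SD below zero, starting fluorescence within 5 deviations, no agonist response on first addition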;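 further: peak minus trough fluorescence over baseline after final BAM8-22 challenge near maximal dose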
* = called active by the depositor; i = inactive.

SMILES | RGS4 pot | MrgX1 ag | RGS4 block | MrgX1 allo act | MrgX1 antag
CC(C)(C)C(=O)COC(=O)c1c2c(nc3ccccc13)CCC2 | i | i | i | i | i
O=C(N/N=C/c1c(O)ccc2ccccc12)c1cccnc1 | i | i | i | i | -7.6*
Cc1ccc(OCCn2c(=O)n(C)c3ccccc32)cc1 | -7.2* | i | i | i | i
O=C(/C=C/c1ccc([N+](=O)[O-])cc1)/C=C/c1ccco1 | i | i | 16* | i | i
CC(CCc1ccccc1)NC(=O)COc1cc(F)ccc1[N+](=O)[O-] (centres undefined) | i | i | i | 8.3* | i
CC(C)c1nn2c(N)c(/C=C3\C=Nc4ccccc43)c(=O)nc2s1 | i | i | i | 13* | i
CCN(CC)c1ccc2cc(/C(N)=N/NC(=O)c3cccs3)c(=O)oc2c1 | i | i | i | 27* | i
O=C(Cc1ccccc1)N1CCN=C1SCc1cccc([N+](=O)[O-])c1 | i | i | i | i | i
Cc1ccc([N+](=O)[O-])cc1N(CC(=O)N1CCCCC1)S(C)(=O)=O | i | i | i | 7.5* | i
Cc1ccc(Nc2nc(N)nc(CN3CCN(C)CC3)n2)cc1 | -7.2* | i | i | i | i
COC(=O)c1c(NC(=O)Cc2ccccc2)sc(C)c1C | i | i | i | i | i
CCN1CCN(C(=O)/C(C#N)=C/c2ccc(OC(F)F)cc2)CC1 | i | i | i | i | i
COC(=O)c1cc2nc(-c3ccccc3)cc(C)n2n1 | i | i | i | i | i
O=C(O)c1ccc(CSc2nc(-c3ccccc3)cc(C(F)(F)F)n2)cc1 | i | i | i | i | i
Cc1cc(-c2ccccc2)nc2cc(C(=O)N(Cc3ccccc3)Cc3ccccc3)nn12 | -7.9* | i | i | i | i
CC(C)CC(C(=O)O)C(C)CC(=O)Nc1ccn(-c2ccccc2)n1 (centres undefined) | i | i | i | i | i
O=C1CCCN1c1ccc(S(=O)(=O)N2CCN(c3ccccc3)CC2)cc1 | i | i | i | i | i
COc1ccccc1/C=C/C(=O)NCC(=O)N/N=C/c1ccc(C)o1 | i | i | i | i | i
O/N=C/c1cc(Br)ccc1OCc1ccccc1F | i | i | i | i | -7.4*
O=C1N/C(=N\N=C\c2cccs2)SC1Cc1ccc(Cl)cc1 (centres undefined) | i | i | i | i | i
COc1ccc(C(=O)Nc2c(N)nc(SCC(=O)Nc3ccc(NC(C)=O)cc3)[nH]c2=O)cc1 | i | i | i | i | -4.9*
CC(=O)c1ccc(NC(=S)N2CC(C)CC(C)C2)cc1 (centres undefined) | i | i | i | i | i
COc1cc(/C=C2/C(=N)N3C(=NC2=O)SN=C3S(C)(=O)=O)ccc1OS(=O)(=O)c1ccccc1 | i | i | i | 28* | i
CCCn1c(NCCO)nc2ccccc21 | i | i | i | i | i
Cc1ccc2cc(CN(CCc3ccccc3)C(=S)NCCCN(C)C)c(=O)[nH]c2c1 | i | i | i | 6.6* | i
COc1ccc(C(=O)c2ccc(Cl)cc2)cc1 | i | i | i | i | i
COc1ccc(C2CC(c3ccc(Br)cc3)=NN2C(=O)c2cccnc2)cc1 (centres undefined) | i | i | i | i | i
CC1(C(=O)N2CC3(CC(c4ccccc4)=NO3)C[C@H]2C(=O)NCC(N)=O)CC1 (some centres undefined) | i | i | i | i | -5.6*
Clc1ccc(C[n+]2cc(-c3ccccc3)n3c2CCCCC3)c(Cl)c1 | i | i | i | i | i

Screening results (PubChem BioAssay)
